ChEMBL document CHEMBL1127442, “Triazolinone biphenylsulfonamide derivatives as orally active angiotensin II antagonists with potent AT1 receptor affinity and enhanced AT2 affinity” (J Med Chem, 1994)
Several values for one entry are separate records, joined by “and”; a condition that tells them apart may be missing. Equal entries are not always repeated. Activity calls are given as the source filed them. The rule behind the calls is not given here.

What was measured:
Monkey [1] = test: Inhibition of AII pressor response by the compound in conscious, normotensive monkey, at 3 (mg/kg) peroral dose; assay type: functional, Cercopithecidae
Procedure, shortened: (§1)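 Rhesus monkeys were conscious, given furosemide (5 mg/kg iv) the prior evening, and fasted 18 h with water available. They sat chaired with minimal restraint. AII and iv compound went through saphenous or brachial vein catheters, and oral compound by nasogastric tube. Peak % inhibition of the AII pressor response was measured otherwise as in the rat protocol.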

Rattus norvegicus [2] = test: (§2) Time from onset of action until significant (i.e., >=30%) inhibition of pressor response is no longer observed, at 1 (mg/kg) intravenous dose; assay type: functional
[3] = biological target: T1, Type-2 angiotensin II receptor (Rattus norvegicus, UniProt P35351); test: In vitro inhibitory activity against angiotensin II rat midbrain AT2 receptor using radioligand [125I]-Sar Ile-AII
T1 sequence (P35351 whole entry): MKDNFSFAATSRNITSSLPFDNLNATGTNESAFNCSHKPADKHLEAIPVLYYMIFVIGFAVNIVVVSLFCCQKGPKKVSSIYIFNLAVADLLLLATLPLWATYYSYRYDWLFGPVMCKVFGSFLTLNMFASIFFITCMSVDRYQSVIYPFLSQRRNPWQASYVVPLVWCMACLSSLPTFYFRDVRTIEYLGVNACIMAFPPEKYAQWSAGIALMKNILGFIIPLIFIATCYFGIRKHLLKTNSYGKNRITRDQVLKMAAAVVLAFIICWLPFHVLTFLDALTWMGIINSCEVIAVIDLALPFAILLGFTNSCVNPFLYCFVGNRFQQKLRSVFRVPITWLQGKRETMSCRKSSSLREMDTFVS
Procedure, shortened: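 Dithiothreitol ([…]) was added to the assay mixture to abolish residual AT1 binding. Tubes were run in duplicate, and IC50 came from nonlinear regression of displacement curves.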

Rattus norvegicus [4] = test: Inhibition of AII pressor response by the compound in conscious, normotensive rats, at 1 (mg/kg) peroral dose; assay type: functional
Procedure, shortened: (§3)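 Male Sprague-Dawley rats (300-400 g) were conscious and catheterized for iv dosing and arterial pressure. Compound was given iv or po as the potassium salt in water, with PEG 400 for some oral doses. […] Peak inhibition is the mean of ≥2 rats.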

Rattus norvegicus [5] = test: Inhibition of AII pressor response by the compound in conscious, normotensive rats, at 1 (mg/kg) intravenous dose; assay type: functional; procedure, shortened: as §3
[6] = biological target: T2, Type-1 angiotensin II receptor (Oryctolagus cuniculus, UniProt P34976); test: In vitro inhibitory activity against angiotensin II rabbit aorta AT1 receptor using radioligand [125I]-Sar Ile-AII; assay type: tissue-based
T2 sequence (P34976 whole entry): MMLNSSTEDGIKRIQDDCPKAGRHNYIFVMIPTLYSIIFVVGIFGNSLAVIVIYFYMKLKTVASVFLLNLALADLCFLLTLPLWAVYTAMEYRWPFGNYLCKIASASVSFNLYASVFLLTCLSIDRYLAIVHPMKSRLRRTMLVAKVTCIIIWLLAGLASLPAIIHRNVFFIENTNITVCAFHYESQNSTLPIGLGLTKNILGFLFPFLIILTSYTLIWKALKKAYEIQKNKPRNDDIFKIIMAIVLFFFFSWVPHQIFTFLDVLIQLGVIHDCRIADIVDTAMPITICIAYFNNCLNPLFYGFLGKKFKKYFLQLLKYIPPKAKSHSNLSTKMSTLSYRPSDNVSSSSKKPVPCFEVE

Rattus norvegicus [7] = test: Time from onset of action until significant (i.e., >=30%) inhibition of pressor response is no longer observed, at 1 (mg/kg) peroral dose; assay type: functional
Procedure, shortened: (§4)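 Conscious catheterized male Sprague-Dawley rats received compound iv or po as the water-soluble potassium salt, or in PEG 400 orally. AII (0.1 μg/kg iv) boluses were repeated at intervals while the compound was active.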

Monkey [8] = test: (§5) Time from onset of action until significant (i.e., >=30%) inhibition of pressor response is no longer observed, at 3 (mg/kg) peroral dose; assay type: functional, Cercopithecidae
Monkey [9] = test: Time from onset of action until significant (i.e., >=30%) inhibition of pressor response is no longer observed, at 10 (mg/kg) peroral dose
Rattus norvegicus [10] = test: (§6) Time from onset of action until significant (i.e., >=30%) inhibition of pressor response is no longer observed, at 0.3 (mg/kg) peroral dose; assay type: functional; procedure, shortened: as §4
[11] = Inhibition of AII pressor response by the compound in conscious, normotensive rhesus monkeys, at 0.3 (mg/kg) intravenous dose
[12] = Inhibition of AII pressor response by the compound in conscious, normotensive rhesus monkeys, at 1 (mg/kg) intravenous dose
Monkey [13] = test: as §6; assay type: functional, Cercopithecidae; conditions: in the assay text read “intravenous” for “peroral”
Rattus norvegicus [14] = test: Inhibition of AII pressor response by the compound in conscious, normotensive rats, at 0.3 (mg/kg) intravenous dose; assay type: functional; procedure, shortened: as §3
Monkey [15] = test: as §2; assay type: functional, Cercopithecidae
Rattus norvegicus [16] = test: Inhibition of AII pressor response by the compound in conscious, normotensive rats, at 0.3 (mg/kg) peroral dose; assay type: functional; procedure, shortened: as §3
Rattus norvegicus [17] = test: Inhibition of AII pressor response by the compound in conscious, normotensive rats, at 3 (mg/kg) intravenous dose; assay type: functional; procedure, shortened: as §3
Rattus norvegicus [18] = test: Time from onset of action until significant (i.e., >=30%) inhibition of pressor response is no longer observed, at 0.3 (mg/kg) peroral dose; NA= Not active; assay type: functional, organism-based; procedure, shortened: as §4
Rattus norvegicus [19] = test: Time from onset of action until significant (i.e., >=30%) inhibition of pressor response is no longer observed, at 3 (mg/kg) intravenous dose; assay type: functional; procedure, shortened: as §4
Rattus norvegicus [20] = test: Inhibition of AII pressor response by the compound in conscious, normotensive rats, at 0.1 (mg/kg) intravenous dose; assay type: functional; procedure, shortened: as §3
Rattus norvegicus [21] = test: Time from onset of action until significant (i.e., >=30%) inhibition of pressor response is no longer observed, at 0.1 (mg/kg) peroral dose; assay type: functional; procedure, shortened: as §4
Rattus norvegicus [22] = test: Time from onset of action until significant (i.e., >=30%) inhibition of pressor response is no longer observed, at 0.1 (mg/kg) intravenous dose; assay type: functional; procedure, shortened: as §4
Rattus norvegicus [23] = test: Inhibition of AII pressor response by the compound in conscious, normotensive rats, at 0.1 (mg/kg) peroral dose; assay type: functional; procedure, shortened: as §3
Monkey [24] = test: Inhibition of AII pressor response by the compound in conscious, normotensive monkey, at 10 (mg/kg) peroral dose; assay type: functional, Cercopithecidae; procedure, shortened: as §1
Monkey [25] = test: Time from onset of action until significant (i.e., >=30%) inhibition of pressor response is no longer observed, at 10 (mg/kg) peroral dose; assay type: functional, Cercopithecidae
Procedure, shortened: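 Conscious rhesus monkeys were pretreated with furosemide (5 mg/kg iv) and fasted 18 h. Compound was given orally by nasogastric tube, and AII challenges were given iv via a venous catheter, otherwise as in rats.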

Monkey [26] = test: Inhibition of AII pressor response by the compound in conscious, normotensive monkey, at 0.3 (mg/kg) intravenous dose; assay type: functional, Cercopithecidae; procedure, shortened: as §1
Monkey [27] = conditions: Cercopithecidae
Monkey [28] = test: Inhibition of AII pressor response by the compound in conscious, normotensive monkey, at 3 (mg/kg) peroral dose; NA= Not active; assay type: functional, organism-based; conditions: Cercopithecidae; procedure, shortened: as §1
Rattus norvegicus [29] = test: Inhibition of AII pressor response by the compound in conscious, normotensive rats, at 3 (mg/kg) peroral dose; assay type: functional; procedure, shortened: as §3
Rattus norvegicus [30] = test: as §5; assay type: functional

Row | SMILES | IC50 [3] | IC50 [6] | Duration (Rattus norvegicus [2]) | Inhibition (Rattus norvegicus [4]) | Inhibition (Rattus norvegicus [5]) | Duration (Rattus norvegicus [7]) | Duration (Rattus norvegicus [10]) | Duration (Monkey [13]) | Inhibition (Rattus norvegicus [14]) | Duration (Rattus norvegicus [19]) | further results
1 | CCCCc1nn(-c2ccccc2C(F)(F)F)c(=O)n1Cc1ccc(-c2ccccc2S(=O)(=O)NC(=O)c2ccco2)cc1 | 120 nM | 0.26 nM | >6 h | 70% | 85% | 3.7 h | – | – | – | – | Inhibition (Monkey [1]): 54%; Duration (Monkey [8]): 4 h
2 | CCCCc1nn(-c2ccccc2C(F)(F)F)c(=O)n1Cc1ccc(-c2ccccc2S(=O)(=O)NC(=O)c2ccccc2)cc1.ClCCl | 300 nM | 0.43 nM | – | – | – | – | <0.5 h | 5 h | 31% | >6 h | Duration (Monkey [9]): >4 h; Inhibition [11]: 80%; Inhibition [12]: 88%; Duration (Monkey [15]): >6 h; inhibition (Rattus norvegicus [16]): inactive; Inhibition (Rattus norvegicus [17]): 87%; Duration (Rattus norvegicus [18]): inactive
3 | CCCCc1nc(Cl)c(CO)n1Cc1ccc(-c2ccccc2-c2nnn[nH]2)cc1 [LOSARTAN] | – | – | – | 58% | 78% | – | 5.5 h | 0.1 h | 52% | >6 h | Inhibition (Monkey [24]): 50%; Duration (Monkey [25]): 2.1 h; Inhibition (Monkey [26]): 49%; Duration (Monkey [27]): inactive; inhibition (Monkey [28]): inactive
4 | O=C(NS(=O)(=O)c1ccccc1-c1ccc(Cn2c(CCCC(F)(F)F)nn(-c3ccccc3C(F)(F)F)c2=O)cc1)c1ccccc1Cl | 910 nM | 0.36 nM | 2.4 h | – | 67% | – | – | – | – | – | Inhibition (Rattus norvegicus [29]): 76%; Duration (Rattus norvegicus [30]): >24 h

Further lines, with some results ahead:

Row | IC50 [3] | IC50 [6] | SMILES | Duration (Rattus norvegicus [2]) | Inhibition (Rattus norvegicus [4]) | Inhibition (Rattus norvegicus [5]) | Duration (Rattus norvegicus [7]) | Duration (Rattus norvegicus [10]) | Duration (Monkey [13]) | Inhibition (Rattus norvegicus [14]) | Duration (Rattus norvegicus [19]) | further results
5 | 17 nM | 0.45 nM | CCCCc1nn(-c2ccccc2C(F)(F)F)c(=O)n1Cc1ccc(-c2ccccc2S(=O)(=O)NC(=O)OC(C)(C)C)cc1 | >6 h | – | – | >6 h | >4.5 h and >3.5 h | – | 78% | – | Inhibition (Rattus norvegicus [20]): 76%; Duration (Rattus norvegicus [21]): >3 h; Inhibition (Rattus norvegicus [16]): 81%; Duration (Rattus norvegicus [22]): >4.5 h; Inhibition (Rattus norvegicus [23]): 77%
6 | 220 nM | 0.36 nM | CCCCc1nn(-c2ccccc2C(F)(F)F)c(=O)n1Cc1ccc(-c2ccccc2S(=O)(=O)NC(=O)C2CC2(C)C)cc1 (stereo unspecified) | – | 76% | – | >6 h | >5.5 h | 3.5 h | 84% | – | –
